Test results published in PMC8311649 (Journal of Medicinal Chemistry, 2021).

Tests used:
SHV-5 (class A) = SHV-5 (class A) (Klebsiella pneumoniae, UniProt P0A3M1); experiment: β-lactamase inhibition assay, SHV-5; assay type: biochemical
[1] = system: strains expressing class C and OXA-48 β-lactamases; experiment: Ceftibuten rescue against representative ceftibuten-resistant strains; assay type: cell-based, K. pneumoniae and E. coli; conditions: ceftibuten fixed at 1 μg/mL
In short: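 Clinical isolates of E. coli and K. pneumoniae carrying the named β-lactamase classes were tested with ceftibuten held at 1 μg/mL. The value is the minimum concentration of the β-lactamase inhibitor that restores ceftibuten antibacterial activity.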

[2] = system: E. coli expressing TEM-1 + CTX-M-15, CTX-M-15, or KPC-2 + SHV-12; experiment: Murine ascending UTI model; design: species or system C3H/HeJ mice; conditions: mouse, in vivo
[3] = Metabolic stability across all matrixes and species; assay type: in vitro ADME; conditions: CD-1 (mouse), Sprague-Dawley (rat), beagle (dog), cynomolgus monkey, human, intestinal S9, liver S9 and plasma
[4] = Bidirectional permeability through Caco-2 monolayers; assay type: in vitro ADME, human; conditions: human, Caco-2, pH 7.4, recovery (%), 5 µM, 120 minutes
Caco-2 cell monolayers = experiment: as above; assay type: in vitro ADME, human; conditions: for significant efflux: from ER and Papp (B-to-A); for absorption potential classification: from Papp (A-to-B)
[5] = Oral bioavailability PK screening in rats; assay type: in vivo; conditions: rat; oral gavage; dose not given
In short: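 Rats were dosed orally with the ester prodrug. F is percent absolute oral bioavailability, corrected for the molecular-weight difference between prodrug and parent.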

[6] = Metabolic stability, plasma; assay type: in vitro ADME; conditions: human
[7] = Metabolite profiling in cryopreserved hepatocytes; assay type: in vitro ADME; conditions: all species

Chain of SHV-5 (class A) (P0A3M1 22-286, species assumed): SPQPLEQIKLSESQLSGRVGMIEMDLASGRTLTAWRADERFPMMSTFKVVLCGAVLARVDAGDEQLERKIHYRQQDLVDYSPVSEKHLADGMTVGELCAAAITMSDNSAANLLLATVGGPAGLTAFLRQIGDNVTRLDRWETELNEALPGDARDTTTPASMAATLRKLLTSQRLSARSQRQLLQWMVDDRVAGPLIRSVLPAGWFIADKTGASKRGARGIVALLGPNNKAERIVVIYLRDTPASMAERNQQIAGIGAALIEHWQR

CC(F)(F)CCC(=O)N[C@H]1Cc2cccc(C(=O)O)c2OB1O [compound 14, (R)-3-(4,4-Difluoropentanamido)-2-hydroxy-3,4-dihydro-2H-benzo[e][1,2]oxaborinine-8-carboxylic Acid]
IC50 (SHV-5 (class A)): 6 nM
activity rescuing ceftibuten (in words) [1]: reduced activity

Nc1nc(/C(=C/CC(=O)O)C(=O)N[C@@H]2C(=O)N3C(C(=O)O)=CCS[C@H]23)cs1 [CTB, ceftibuten]
cfu reductions in the bladder [2]: ≤ 2 log10
cfu reductions in urine [2]: ≤ 2 log10
cfu reductions in the kidneys ([2]; sc): minimal cfu reductions

CCC(=O)N[C@H]1Cc2cccc(C(=O)O)c2OB1O [compound 5, (R)-2-Hydroxy-3-propionamido-3,4-dihydro-2H-benzo[e][1,2]oxaborinine-8-carboxylic Acid]
half-life at 3 µM [3]: > 120 min
recovery at 120 min, 5 µM ([4]; A-to-B): 103%
recovery at 120 min, 5 µM ([4]; B-to-A): 106%
significant efflux (Caco-2 cell monolayers): no
absorption potential classification (Caco-2 cell monolayers): low (Papp (A-to-B) < 1.0 × 10^–6 cm/s: low)

CCC(=O)N[C@H]1Cc2cccc(C(=O)OCOC(=O)C(CC)CC)c2OB1O [compound 36, ((2-Ethylbutanoyl)oxy)methyl (R)-2-Hydroxy-3-propionamido-3,4-dihydro-2H-benzo[e][1,2]oxaborinine-8-carboxylate]
oral bioavailability (F) in rats [5]: highest oral bioavailability
half-life at 3 µM [6]: ~11 min
parent remaining after hepatocyte incubation ([7]; 2 µM and 20 µM, 37 °C, 240 min): 0–5%
metabolites detected after hepatocyte incubation ([7]; metabolite identified as 5 (hydrolysis)): one metabolite
recovery at 120 min, 5 µM ([4]; A-to-B): 90%
recovery at 120 min, 5 µM ([4]; B-to-A): 98%
significant efflux (Caco-2 cell monolayers): yes (ER ≥ 2.0 and Papp (B-to-A) ≥ 1.0 × 10^–6 cm/s)
absorption potential classification (Caco-2 cell monolayers): high (Papp (A-to-B) ≥ 1.0 × 10^–6 cm/s: high)

O=C(CCC(F)(F)F)N[C@H]1Cc2cccc(C(=O)O)c2OB1O [compound 7, (R)-2-Hydroxy-3-(4,4,4-trifluorobutanamido)-3,4-dihydro-2H-benzo[e][1,2]oxaborinine-8-carboxylic Acid]
activity rescuing ceftibuten (in words) [1]: reduced activity

C#CCCC(=O)N[C@H]1Cc2cccc(C(=O)O)c2OB1O [compound 12, (R)-2-Hydroxy-3-(pent-4-ynamido)-3,4-dihydro-2H-benzo[e][1,2]oxaborinine-8-carboxylic Acid]
activity rescuing ceftibuten (in words) [1]: reduced activity

CCC(=O)N[C@H]1Cc2cccc(C(=O)OCOC(=O)C(C)(C)C)c2OB1O [compound 20, (Pivaloyloxy)methyl (R)-2-Hydroxy-3-propionamido-3,4-dihydro-2H-benzo[e][1,2]oxaborinine-8-carboxylate]
oral bioavailability (F) in rats [5]: highest oral bioavailability
